From PubChem BioAssay
Activity calls are given as the source filed them.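 The calls were made as follows, unless noted: active = GFP response above 150% of the DMSO level; inconclusive = fewer than 70 events counted for a yeast strain; inactive = the rest.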

How the values were obtained:
[1] = hit retest on RPL19A-GFP reporter strain – cell-based, S. cerevisiae, flow cytometry, cherry picks, mother/daughter gates, confirmation (AID 2270;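 active = GFP response below 50% of the DMSO control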); conditions: 3 h, at 10 µM, stronger effect = lower value, 100 = same GFP as DMSO wells
[2] = yeast TOR pathway reporter LAP4-GFP change – cell-based, cherry picks, flow cytometry, mother/daughter gates, confirmation (AID 2271;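 active = GFP response above 150% of the DMSO control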;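 also: ratio of sample to DMSO plate mean so 100% equals DMSO level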); conditions: S. cerevisiae LAP4-GFP strain, 3 h, at 10 µM, stronger effect = higher value, 100 means same as DMSO control
How it was run: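 material = Alexa 633-stained baker's yeast GFP-fusion strain | amount = 0.2 OD600 cells | schedule = 30 °C, 3 h compound incubation, rotating | signal = GFP by flow cytometry | measure = per-gate (all, mother, daughter) GFP response vs DMSO | controls = positive rapamycin (400 ng/mL), negative DMSO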

[3] = TOR pathway reporter MEP2-GFP, retest of hits – S. cerevisiae, flow cytometry GFP, cherry picks, confirmation (AID 2272;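 active = GFP response above 150% of the DMSO control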;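 also: ratio of well signal to plate DMSO mean so 100% equals DMSO level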); conditions: S. cerevisiae MEP2-GFP strain, 3 h, at 10 µM, stronger effect = higher value
[4] = yeast AGP1-GFP fluorescence change, single-dose – cell-based, flow cytometry, S. cerevisiae, cherry picks, confirmation (AID 2273);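 also: median GFP channel fluorescence over the whole cell population gate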; conditions: S. cerevisiae AGP1-GFP strain, 3 h, at 10 µM
[5] = TOR pathway CIT2 reporter hit retest – S. cerevisiae, GFP fusion, cherry picks, mother/daughter gates, confirmation (AID 2274); conditions: S. cerevisiae CIT2-GFP strain, flow cytometry, 3 h, at 10 µM, stronger effect = higher value
[6] = measured here: daughter cell gate
[7] = measured here: mother cell gate
[8] = measured here: daughter cell gate response
[9] = measured here: mother cell gate response

SMILES	GFP response vs DMSO [1]	GFP response vs DMSO [1, 6] [%]	GFP response vs DMSO [1, 7] [%]	GFP response relative to DMSO [2]	GFP response relative to DMSO [2, 8] [%]	GFP response relative to DMSO [2, 9] [%]	GFP response vs DMSO [3]	GFP response, % of DMSO [4]	GFP response, % of DMSO [5]	GFP response, % of DMSO [5, 6] [%]	GFP response, % of DMSO [5, 7] [%]
O=C(NCCCSc1ccccc1)c1cc(Br)ccc1O	97.8% (inactive)	97.1	99.2	106% (inactive)	104	108	100% (inactive)	93.3% (inactive)	98.3% (inactive)	99.1	99.7
CSC1=NC(=O)/C(=C/c2ccc(SC)cc2)S1	95.1% (inactive)	78	92.5	138% (inactive)	115	134	110% (inactive)	107% (inactive)	75% (inactive)	78.1	70.3
CCS(=O)(=O)Nc1cccc(C2=NN(S(C)(=O)=O)C(c3ccccc3)C2)c1 (stereo unspecified)	100% (inactive)	101	100	110% (inactive)	105	112	120% (inactive)	112% (inactive)	111% (inactive)	112	110
Cc1nc(C)c(-c2csc(NCCc3ccccc3)n2)s1	96.7% (inactive)	96.4	95.9	112% (inactive)	105	113	112% (inactive)	96.6% (inactive)	108% (inactive)	110	107
COCCNc1c(-c2ccc(O)cc2)nc2ccc(Cl)cn12	97.6% (inactive)	97.4	97.7	99.2% (inactive)	99.2	98.3	98.3% (inactive)	93.1% (inactive)	98.3% (inactive)	99.1	97.3
COc1ccc(-c2csc(NC(=O)c3ccco3)n2)cc1	98.4% (inactive)	96.7	97.8	109% (inactive)	102	109	104% (inactive)	91.9% (inactive)	99.3% (inactive)	100	96.8
O=C(NCCN1CCOCC1)c1ccc(CS(=O)(=O)Cc2ccccc2F)o1	99.6% (inactive)	100	99.7	98.6% (inactive)	99.7	98.2	103% (inactive)	104% (inactive)	110% (inactive)	108	110
Oc1c(CN2CCN(c3ccccc3)CC2)cc(Br)c2cccnc12	99.6% (inactive)	101	95.9	220% (active)	168	231	153% (inactive)	81.5% (inactive)	103% (inactive)	99.1	93.8
Cc1cc(O)c(C(=O)/C=C/c2ccccc2Br)c(=O)o1	90.3% (inactive)	95.9	87.7	140% (inactive)	137	144	97.8% (inactive)	102% (inactive)	95.2% (inactive)	98.1	93.4
O=C(CSc1ccc(Cl)cc1)Nc1cccc(-c2nc3ccccc3[nH]2)c1	97.8% (inactive)	98	97.8	101% (inactive)	97.9	101	99.5% (inactive)	98% (inactive)	96.4% (inactive)	96.4	95.6
COc1cc(NC(=O)c2oc3ccccc3c2C)ccc1NC(=O)c1ccco1	98% (inactive)	97.8	98.4	97.7% (inactive)	99	100	110% (inactive)	102% (inactive)	98.6% (inactive)	97.6	99.3
Cc1ccc(C(=O)NNC(=S)NC(=O)COc2ccccc2)cc1	122% (inactive)	92.1	110	223% (active)	186	203	153% (inactive)	134% (inactive)	138% (inactive)	139	110
Cc1cc(=O)n(-c2ccc3ccccc3n2)[nH]1	106% (inactive)	109	103	115% (inactive)	120	116	102% (inactive)	99.6% (inactive)	112% (inactive)	114	107
CC(=O)c1sc(NC(=O)c2ccco2)nc1-c1ccccc1	98.4% (inactive)	101	96.5	107% (inactive)	101	108	103% (inactive)	94.9% (inactive)	110% (inactive)	112	108
Cc1c(CC(C)C)nc(N)c(C#N)c1-c1ccccc1	98.4% (inactive)	99.8	99.7	94.2% (inactive)	89.3	92.6	102% (inactive)	98.7% (inactive)	102% (inactive)	102	100
CS(=O)(=O)Nc1ccc(C2=NN(S(C)(=O)=O)C(c3ccc4c(c3)OCO4)C2)cc1 (stereo unspecified)	98.6% (inactive)	98.4	99.4	97.4% (inactive)	102	99.3	104% (inactive)	102% (inactive)	103% (inactive)	99.7	103

SMILES	GFP response vs DMSO [1]	GFP response vs DMSO [1, 6] [%]	GFP response vs DMSO [1, 7] [%]	GFP response relative to DMSO [2]	GFP response relative to DMSO [2, 8] [%]	GFP response relative to DMSO [2, 9] [%]	GFP response vs DMSO [3]	GFP response, % of DMSO [4]	GFP response, % of DMSO [5]	GFP response, % of DMSO [5, 6] [%]	GFP response, % of DMSO [5, 7] [%]
Cc1ccc(NC(=O)CC2SC(=O)N(c3ccccc3)C2=O)cc1 (stereo unspecified)	97.8% (inactive)	101	94.5	142% (inactive)	140	143	112% (inactive)	98.9% (inactive)	102% (inactive)	104	94.5
CCc1c2ccccc2nn1-c1ccccc1C(=O)C(C)=O	95.8% (inactive)	97.3	94	102% (inactive)	101	102	103% (inactive)	100% (inactive)	98.6% (inactive)	99.3	98.2
C=CCOc1ccccc1C(=O)/C=C1/C(=O)Nc2ccccc21	101% (inactive)	102	95	142% (inactive)	130	148	94.7% (inactive)	100% (inactive)	91.5% (inactive)	95.6	88.2
Cn1cc(/C=C/c2cc[n+](C)cc2)c2cc(Cl)ccc21	99.2% (inactive)	97.9	100	111% (inactive)	112	110	122% (inactive)	111% (inactive)	125% (inactive)	128	124
Cc1ccc(-n2nnnc2C(Cl)(Cl)c2nnnn2-c2ccc(C)cc2)cc1	99.7% (inactive)	98.8	98.6	136% (inactive)	120	139	112% (inactive)	100% (inactive)	105% (inactive)	106	100
O=C(OCn1ncc(Br)c(Br)c1=O)c1ccccc1Cl	94.1% (inactive)	96.2	90.1	172% (active)	150	167	112% (inactive)	105% (inactive)	95% (inactive)	104	86.3
O=C(O)CCCn1nc(-c2ccccc2)c2ccccc21	99% (inactive)	98.4	100	112% (inactive)	112	111	103% (inactive)	101% (inactive)	103% (inactive)	106	96.8
O=C(N/N=C/c1c(Cl)cccc1Cl)c1ccc(F)cc1	95% (inactive)	96.1	95.7	105% (inactive)	102	105	96.8% (inactive)	97.1% (inactive)	103% (inactive)	103	102
COCCn1c(=N)c(C(=O)NCc2ccco2)cc2c(=O)n3ccccc3nc21	100% (inactive)	95.3	93.5	96.5% (inactive)	96	86.3	95.2% (inactive)	102% (inactive)	100% (inactive)	97.6	97.1
O=C(NCc1ccc2c(c1)OCO2)c1nc(S(=O)(=O)Cc2ccccc2)ncc1Cl	97.8% (inactive)	96.2	97.4	109% (inactive)	102	109	99.5% (inactive)	94.5% (inactive)	99.3% (inactive)	98.3	96.8
COc1cc(/C=C/c2ccc3c(Br)cc(Br)c(O)c3n2)ccc1O	101% (inactive)	107	102	107% (inactive)	106	108	108% (inactive)	98.6% (inactive)	99.7% (inactive)	105	89.8
C=CCn1cc(/C=C/c2cc[n+](C)cc2)c2ccccc21	102% (inactive)	99.6	103	108% (inactive)	107	108	120% (inactive)	97.8% (inactive)	125% (inactive)	119	127
CCOC(=O)Cc1csc(NC(=O)c2sc3nc4ccc(CC)cc4cc3c2N)n1	98.9% (inactive)	99.5	99.4	95.3% (inactive)	94.4	97.4	108% (inactive)	107% (inactive)	98.6% (inactive)	99.3	99.3
Cc1ccc(S(=O)(=O)c2ncccc2[N+](=O)[O-])cc1	92.2% (inactive)	93.2	89.1	129% (inactive)	123	131	105% (inactive)	109% (inactive)	94.4% (inactive)	97.4	91.9
Cc1ccc(NN2C(=O)C=C(c3ccc(Cl)cc3)C2=O)cc1	83.9% (inactive)	87.1	74.3	289% (active)	117	280	111% (inactive)	91.3% (inactive)	96.9% (inactive)	91.7	83.1
